From paper PMC2760637 (Journal of molecular recognition : JMR, 2009)
*1 amine or outer side, *2 acyl side, *3 side chain or, on linkers, in order; H or OH if unused. Bridges are numbered along the chain shown (N, C = ends). [ ]: non-standard residue; d: D form. Tyr(OMe) = O-methyl-tyrosine, COc1ccc(C[C@H](N[*:1])C(=O)[*:2])cc1

Tests used:
[1] = system: classical pathway of complement activation; test: Complement inhibition assay; format: biochemical
Summary of the method: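 Classical-pathway activation was triggered by antigen–antibody complexes formed on the ELISA plate: an albumin-coated plate bound by a polyclonal anti-ovalbumin antibody. C3b deposited in the presence of the test peptide was detected by ELISA. Percent inhibition was plotted against peptide concentration and fitted to a logistic dose-response function to derive IC50.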

[2] = molecular target: complement C3 (Homo sapiens) (UniProt P01024); test: ITC; details: cited from earlier work
[3] = molecular target: complement C3 (Homo sapiens), P01024; test: ITC; details: Y4 is O-methyl-Tyr, N-acetyl, C-amide, disulfide C2-C12

In the case of “Ac-ICV(1MeW)QisoDWGAHRCT [4(1MeW)6(isoD)]”, the “inhibitory activity (in words)” value ([1]; listed as 4(1MeW)6isoD) is reported as “lacked inhibitory activity” and the “inhibitory activity (in words)” value ([1]; listed as 6isoD) is reported as “complete loss of activity”.

In the case of compstatin 4(5MeW), the Kd [2] is listed as 0.12 µM.

B1: compstatin 4MeY (peptide)
chain: Ac-ICV[Tyr(OMe)]QDWGAHRCT-NH2
modifications: disulfide 2-12
SMILES: CC[C@H](C)[C@H](NC(C)=O)C(=O)N[C@H]1CSSC[C@@H](C(=O)N[C@H](C(N)=O)[C@@H](C)O)NC(=O)[C@H](CCCNC(=N)N)NC(=O)[C@H](Cc2c[nH]cn2)NC(=O)[C@H](C)NC(=O)CNC(=O)[C@H](Cc2c[nH]c3ccccc23)NC(=O)[C@H](CC(=O)O)NC(=O)[C@H](CCC(N)=O)NC(=O)[C@H](Cc2ccc(OC)cc2)NC(=O)[C@H](C(C)C)NC1=O
B1 showed a Kd [3] of 0.115 µM.
